Assay results published in ChEMBL document CHEMBL1150335, “Benzoylurea derivatives as a novel class of antimitotic agents: synthesis, anticancer activity, and structure-activity relationships” (J Med Chem, 2008).
Activity calls are given as the source filed them. The rule behind the calls is not given here.

What was measured:
[1] = system: CCRF-CEM; assay: Antiproliferative activity against human CEM cells after 72 hrs by trypan blue assay; assay type: functional, cell-based
Summary of the method: (§1)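 Cells kept in RPMI-1640 with 10% heat-inactivated fetal calf serum, penicillin and streptomycin, 5% CO2, 37 °C, used in exponential growth. 1 × 10⁵ cells per well exposed to compound at 0.001–10 µM at 37 °C (48 h in methods, 72 h in table footnotes). Viability by Trypan blue versus untreated controls. IC50 by nonlinear regression, duplicate, three repeats.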

[2] = system: Daudi; assay: Antiproliferative activity against human Daudi cells after 72 hrs by trypan blue assay; assay type: functional, cell-based; summary of the method: as §1
[3] = system: MCF7; assay: Antiproliferative activity against human MCF7 cells after 72 hrs by trypan blue assay; assay type: functional, cell-based; settings: MCF7, 72 h; summary of the method: as §1
[4] = system: Bel-7402; assay: Antiproliferative activity against human Bel7402 cells after 72 hrs by trypan blue assay; assay type: functional, cell-based; settings: Bel-7402, 72 h; summary of the method: as §1
[5] = system: DU-145; assay: Antiproliferative activity against human DU145 cells after 72 hrs by trypan blue assay; assay type: functional, cell-based; settings: DU-145, 72 h; summary of the method: as §1
[6] = system: PC-3; assay: Antiproliferative activity against human PC3 cells after 72 hrs by trypan blue assay; assay type: functional, cell-based; settings: PC-3, 72 h; summary of the method: as §1
[7] = Antiproliferative activity against human DND1A cells after 72 hrs by trypan blue assay; assay type: functional, cell-based; summary of the method: as §1
[8] = system: LoVo; assay: Antiproliferative activity against human LOVO cells after 72 hrs by trypan blue assay; assay type: functional, cell-based; summary of the method: as §1
[9] = Antiproliferative activity against human MIA cells after 72 hrs by trypan blue assay; assay type: functional, cell-based; summary of the method: as §1
[10] = system: Bel-7402; assay: Antitumor activity against human Bel7402 cells xenografted BALB/c mouse assessed as inhibition of tumor growth at 5 mg/kg, ip q2d after 25 days relative to control; assay type: functional; settings: Bel-7402, ip, 600 h, route intraperitoneal
Summary of the method: (§2)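 Male Balb/c nude mice (16-20 g, 6-7 weeks) given sc Bel-7402 cells, 5 × 10⁶ per mouse, on the back. Six injections q2d. Tumor volume measured weekly by calipers = length × width² × 0.52. Body weight recorded before and after treatment.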

[11] = system: Bel-7402; assay: Antitumor activity against human Bel7402 cells xenografted BALB/c mouse assessed as inhibition of tumor growth at 10 mg/kg, ip q2d after 25 days relative to control; assay type: functional; settings: Bel-7402, ip, 600 h, route intraperitoneal; summary of the method: as §2
[12] = system: Mus musculus; assay: Toxicity in human Bel7402 cells xenografted BALB/c mouse assessed as body weight at 10 mg/kg, ip q2d after 25 days relative to control; assay type: organism-based, Bel-7402; set-up: dose 10 mg/kg, route intraperitoneal; settings: in vivo, 600 h; summary of the method: as §2
[13] = system: Bel-7402; assay: Antitumor activity against human Bel7402 cells xenografted ip dosed BALB/c mouse assessed as inhibition of tumor growth after 25 days relative to control; assay type: functional; settings: Bel-7402, ip, 600 h
Summary of the method: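 Male Balb/c nude mice (16-20 g, 6-7 weeks) given sc Bel-7402 cells (5 × 10⁶/mouse) on the back. On day 12 they were randomized (5/group) to solvent control or 5 or 10 mg/kg ip, six doses q2d. Tumors were measured weekly by caliper, volume = length × width² × 0.52. Inhibition was taken versus solvent-treated controls on day 25 post-treatment.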

[14] = system: CCRF-CEM; assay: Cell cycle arrest in human CEM cells assessed as accumulation at G2/M phase at 0.22 uM after 4 to 24 hrs by flow cytometry; assay type: functional, cell-based
Summary of the method: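 CEM cells exposed to 0.22 µM compound or left untreated for 4, 12 or 24 h. Fixed in 70% ethanol for at least 12 h at 4 °C, then RNase A 50 µg/mL at 37 °C for 30 min and propidium iodide 50 µg/mL final at 4 °C for 30 min. At least 10⁴ events read by flow cytometry for DNA profile.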

[15] = Inhibition of beta tubulin polymerization at 1 uM
[16] = Inhibition of beta tubulin polymerization
[17] = system: CCRF-CEM; assay: Cell cycle arrest in human CEM cells assessed as accumulation at M phase at <0.01 uM after 12 hrs by flow cytometry; assay type: functional
[18] = system: CCRF-CEM; assay: Induction of apoptosis in human CEM cells assessed as Bcl2 phosphorylation at 0.014 to 0.27 uM after 12 to 24 hrs by Western blot; assay type: functional, cell-based
Summary of the method: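 CEM cells exposed to 0.014–0.27 µM for 12 or 24 h, then lysed in Tris-HCl pH 7.4 buffer with detergents and protease/phosphatase inhibitors. Equal lysate run on 10% SDS-PAGE and transferred to PVDF. Blocked in 5% milk/TBST, probed with anti-Bcl-2 monoclonal and HRP secondary, detected by ECL; phosphorylated Bcl-2 seen as a separate band.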

[19] = system: CCRF-CEM; assay: Cell cycle arrest in human CEM cells assessed as morphological changes at 0.014 uM after 24 hrs by Giemsa staining
[20] = Inhibition of beta tubulin polymerization at 20 uM

| SMILES | IC50 [1] | other results |
| --- | --- | --- |
| COC(=O)c1cc(NC(=O)CBr)cc(C(=O)NC(N)=O)c1 | 1300 nM |  |
| COC(=O)c1cc(NC(=O)C(C)Br)cc(C(=O)NC(N)=O)c1 (stereo not given) | 2700 nM |  |
| NC(=O)NC(=O)c1csc(NC(=O)CBr)c1 | 1130 nM |  |
| NC(=O)NC(=O)c1ccc(F)c(NC(=O)CBr)c1 | 2290 nM |  |
| NC(=O)NC(=O)c1cc(NC(=O)CI)ccc1F | < 10 nM | IC50 [2]: < 10 nM; IC50 [3]: < 10 nM; IC50 [4]: 160 nM; IC50 [5]: 220 nM; IC50 [6]: 190 nM; IC50 [7]: 20 nM; IC50 [8]: 190 nM; IC50 [9]: 54 nM; inhibition in vivo at 5 mg/kg [10]: 62%; inhibition in vivo at 10 mg/kg [11]: 86%; Activity [12]: 21.6 g; LD50 [13]: 38.8 mg/kg; Activity [14]: Active; Activity [15]: Active; IC50 [16]: 710 nM; Activity [17]: 37.6%; Activity [18]: Active; Activity [19]: Active |
| COc1ccc(C(=O)NC(N)=O)cc1NC(=O)C(C)Cl (stereo not given) | > 20000 nM |  |
| CC(Br)C(=O)Nc1ccc(C(=O)NC(N)=O)o1 (stereo not given) | 9440 nM |  |
| NC(=O)NC(=O)c1cc(NC(=O)CBr)cc([N+](=O)[O-])c1 | 1530 nM |  |
| CC(Br)C(=O)Nc1cc(C(=O)NC(N)=O)cs1 (stereo not given) | 3940 nM |  |
| COC(=O)c1cc(NC(=O)CI)cc(C(=O)NC(N)=O)c1 | 1910 nM |  |
| Cc1c(NC(=O)C(C)Cl)cccc1C(=O)NC(N)=O (stereo not given) | > 20000 nM |  |
| Cc1ccc(C(=O)NC(N)=O)cc1NC(=O)C(C)Br (stereo not given) | 3360 nM |  |
| Cc1c(NC(=O)C(C)Br)cccc1C(=O)NC(N)=O (stereo not given) | 480 nM |  |
| COc1ccc(C(=O)NC(N)=O)cc1NC(=O)CBr | 1880 nM |  |
| NC(=O)NC(=O)c1ccc(O)c(NC(=O)CBr)c1 | > 20000 nM |  |
| NC(=O)NC(=O)c1ccc(NC(=O)CBr)o1 | 4050 nM |  |
| CC(=O)O[C@H]1C(=O)[C@@]2(C)[C@H]([C@H](OC(=O)c3ccccc3)[C@]3(O)C[C@H](OC(=O)[C@H](O)[C@@H](NC(=O)c4ccccc4)c4ccccc4)C(C)=C1C3(C)C)[C@]1(OC(C)=O)CO[C@@H]1C[C@@H]2O |  | Activity [20]: inactive |
| C[C@@H](Br)C(=O)Nc1cccc(C(=O)NC(N)=O)c1 | 1470 nM |  |
| CC(Br)C(=O)Nc1cc(C(=O)NC(N)=O)cc([N+](=O)[O-])c1 (stereo not given) | 1580 nM |  |
| C[C@H](Br)C(=O)Nc1cccc(C(=O)NC(N)=O)c1 | 1470 nM |  |
| COc1ccc(C(=O)NC(N)=O)cc1NC(=O)C(C)Br (stereo not given) | > 20000 nM |  |
| CC[C@]1(O)C[C@H]2CN(CCc3c([nH]c4ccccc34)[C@@](C(=O)OC)(c3cc4c(cc3OC)N(C=O)[C@H]3[C@@](O)(C(=O)OC)[C@H](OC(C)=O)[C@]5(CC)C=CCN6CC[C@]43[C@@H]65)C2)C1 |  | Activity [20]: Active |
| NC(=O)NC(=O)c1cccc(NC(=O)CI)c1 | < 10 nM | inhibition in vivo at 10 mg/kg [11]: 57%; LD50 [13]: 31 mg/kg |
| CC(Br)C(=O)Nc1cc(C(=O)NC(N)=O)ccc1F (stereo not given) | 3130 nM |  |
| Cc1ccc(C(=O)NC(N)=O)cc1NC(=O)C(C)Cl (stereo not given) | > 20000 nM |  |

Second part, led by results:

| IC50 [1] | SMILES | other results |
| --- | --- | --- |
| 1710 nM | Cc1c(NC(=O)CBr)cccc1C(=O)NC(N)=O |  |
| 2700 nM | Cc1c(NC(=O)CCl)cccc1C(=O)NC(N)=O |  |
| 1570 nM | COc1ccc(NC(=O)CBr)cc1C(=O)NC(N)=O |  |
| 15900 nM | NC(=O)NC(=O)c1ccc(Cl)c(NC(=O)CCl)c1 |  |
| 16600 nM | NC(=O)NC(=O)c1ccc(NC(=O)CCl)o1 |  |
| > 20000 nM | Cc1ccc(NC(=O)C(C)Br)cc1C(=O)NC(N)=O (stereo not given) |  |
| 7630 nM | CC(Br)C(=O)Nc1ccc(Br)c(C(=O)NC(N)=O)c1 (stereo not given) |  |
| 7680 nM | NC(=O)NC(=O)c1cc(NC(=O)CCl)ccc1F |  |
| > 20000 nM | NC(=O)NC(=O)c1ccc(O)c(NC(=O)CCl)c1 |  |
| 20000 nM | Cc1ccc(NC(=O)CI)cc1C(=O)NC(N)=O |  |
| > 20000 nM | CC(Cl)C(=O)Nc1cc(C(=O)NC(N)=O)ccc1Cl (stereo not given) |  |
| 4760 nM | Cc1ccc(NC(=O)CBr)cc1C(=O)NC(N)=O |  |
| 520 nM | CC(Br)C(=O)Nc1ccc(F)c(C(=O)NC(N)=O)c1 (stereo not given) |  |
| > 20000 nM | COc1ccc(C(=O)NC(N)=O)cc1NC(=O)CCl |  |
| 2440 nM | NC(=O)NC(=O)c1cc(NC(=O)CCl)ccc1Cl |  |
| 1160 nM | NC(=O)NC(=O)c1cc(NC(=O)CBr)ccc1Br |  |
| 4280 nM | Cc1ccc(C(=O)NC(N)=O)cc1NC(=O)CBr |  |
| 9800 nM | CC(Br)C(=O)Nc1cc(C(=O)NC(N)=O)ccc1Cl (stereo not given) |  |
| > 20000 nM | NC(=O)NC(=O)c1ccc(F)c(NC(=O)CCl)c1 |  |
| 2910 nM | NC(=O)NC(=O)c1ccc(Cl)c(NC(=O)CBr)c1 |  |
| 3360 nM | Cc1ccc(C(=O)NC(N)=O)cc1NC(=O)CCl |  |
| 540 nM | NC(=O)NC(=O)c1cc(NC(=O)CBr)ccc1Cl |  |
| < 10 nM | NC(=O)NC(=O)c1cc(NC(=O)CBr)ccc1F | IC50 [2]: 15 nM; IC50 [3]: 80 nM; inhibition in vivo at 5 mg/kg [10]: 37%; inhibition in vivo at 10 mg/kg [11]: 52%; Activity [12]: 18.6 g; Activity [17]: 31.3% |
| 2550 nM | CC(Br)C(=O)Nc1ccc(Cl)c(C(=O)NC(N)=O)c1 (stereo not given) |  |
